We go through 23 molecules from ChEMBL document CHEMBL1221376, “Identification and optimization of novel 2-(4-oxo-2-aryl-quinazolin-3(4H)-yl)acetamide vasopressin V3 (V1b) receptor antagonists” (Bioorg Med Chem Lett, 2010).

Broadly, the IC50 is the midpoint of a concentration-inhibition curve. Higher therefore signals lower potency. The term inhibition denotes the change of the read-out against control, counted positive when it falls. The low end stands for a weak effect, the high end for a strong effect.

Test [1] deals with T1, Vasopressin V1b receptor (Homo sapiens, UniProt P47901).
T1 sequence (P47901 whole entry): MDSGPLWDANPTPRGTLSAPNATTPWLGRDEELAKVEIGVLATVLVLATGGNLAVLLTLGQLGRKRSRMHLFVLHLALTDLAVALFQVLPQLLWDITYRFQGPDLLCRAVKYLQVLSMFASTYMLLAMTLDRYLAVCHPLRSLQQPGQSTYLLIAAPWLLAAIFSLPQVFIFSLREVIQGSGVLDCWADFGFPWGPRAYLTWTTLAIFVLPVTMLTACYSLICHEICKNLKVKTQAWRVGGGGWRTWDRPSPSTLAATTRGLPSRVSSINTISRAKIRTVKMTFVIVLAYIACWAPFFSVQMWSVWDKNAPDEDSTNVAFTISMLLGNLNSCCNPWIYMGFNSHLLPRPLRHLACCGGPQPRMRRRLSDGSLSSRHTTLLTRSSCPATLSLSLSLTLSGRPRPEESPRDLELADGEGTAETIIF
Description: Displacement of [3H]AVP from human vasopresin3 receptor expressed in CHO cells. In kind it is cell-based. Put shortly: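 Whole-cell binding on CHO cells stably expressing human V3 (V1b) receptor, grown at 37 °C with 5% CO2. Cells seeded at 30,000 per well, cultured overnight at 37 °C, then washed twice with PBS. Serially diluted compounds plus 5 nM [3H]-AVP (final) in PBS with 10 mM MgCl2, 0.1% BSA and 1% DMSO, 30 min at room temperature. Washed, air dried, scintillation counted.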
Background: Displacement assays read how much labelled ligand stays bound in the presence of the test substance.

Test [2] has as its target Vasopressin V1a receptor (Homo sapiens) (UniProt P37288). Kind of test: Displacement of [3H]AVP from human vasopressin V1a receptor at 5 uM. Put shortly:
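Membrane binding using membranes from CHO cells stably expressing human V1a receptor, with 5 nM [3H]-AVP (final) and test compound in 50 mM Tris–HCl pH 7.4, 5 mM MgCl2, 1 mg/mL BSA and 0.5% DMSO. Incubated 60 min at room temperature, then rapid filtration over polyethylenimine-soaked GF/B filters. Filters washed with ice-cold Tris–HCl, dried 30 min at 55 °C, scintillation counted.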

In the next test the target is Vasopressin V2 receptor (Homo sapiens, UniProt P30518). Description: Displacement of [3H]AVP from human vasopressin V2 receptor.
Vasopressin V2 receptor, sequence (P30518 whole entry): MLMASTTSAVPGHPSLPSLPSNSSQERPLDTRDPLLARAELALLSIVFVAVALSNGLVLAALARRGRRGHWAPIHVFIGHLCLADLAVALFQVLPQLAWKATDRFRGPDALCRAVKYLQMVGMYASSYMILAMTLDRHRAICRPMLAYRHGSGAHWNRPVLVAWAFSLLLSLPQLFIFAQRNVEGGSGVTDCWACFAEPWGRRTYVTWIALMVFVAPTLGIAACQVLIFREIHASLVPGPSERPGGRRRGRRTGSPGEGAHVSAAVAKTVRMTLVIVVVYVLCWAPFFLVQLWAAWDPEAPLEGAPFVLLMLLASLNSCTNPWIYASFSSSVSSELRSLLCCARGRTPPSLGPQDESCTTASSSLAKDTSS
In a further test the target is T2, Oxytocin receptor (Homo sapiens, UniProt P30559).
T2 sequence (P30559 whole entry): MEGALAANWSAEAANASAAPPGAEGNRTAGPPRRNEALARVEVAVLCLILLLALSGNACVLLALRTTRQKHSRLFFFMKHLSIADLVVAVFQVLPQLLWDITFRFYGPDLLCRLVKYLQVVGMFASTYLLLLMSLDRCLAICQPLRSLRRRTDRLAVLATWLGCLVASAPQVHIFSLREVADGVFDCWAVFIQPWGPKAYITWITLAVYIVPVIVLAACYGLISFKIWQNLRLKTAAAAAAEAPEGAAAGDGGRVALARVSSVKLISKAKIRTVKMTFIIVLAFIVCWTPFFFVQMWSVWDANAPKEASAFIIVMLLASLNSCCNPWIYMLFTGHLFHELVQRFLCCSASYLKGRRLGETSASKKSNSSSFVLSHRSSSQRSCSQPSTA
Kind of test: Displacement of [3H]oxytocin from human oxytocin receptor.

Test [3] concerns the target T3, Vasopressin V1b receptor (Rattus norvegicus, UniProt P48974).
T3 sequence (P48974 whole entry): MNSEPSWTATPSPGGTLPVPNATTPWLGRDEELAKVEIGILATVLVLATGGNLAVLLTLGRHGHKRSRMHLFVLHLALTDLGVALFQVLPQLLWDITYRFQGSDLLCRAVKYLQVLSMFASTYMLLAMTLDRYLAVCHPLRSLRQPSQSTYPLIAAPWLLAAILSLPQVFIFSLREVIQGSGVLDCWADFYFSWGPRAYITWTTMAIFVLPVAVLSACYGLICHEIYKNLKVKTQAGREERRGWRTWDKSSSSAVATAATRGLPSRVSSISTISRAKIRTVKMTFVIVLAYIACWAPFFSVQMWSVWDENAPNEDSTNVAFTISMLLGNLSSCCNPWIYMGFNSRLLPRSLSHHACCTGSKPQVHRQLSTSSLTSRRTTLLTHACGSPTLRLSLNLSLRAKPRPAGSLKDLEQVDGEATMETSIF
Kind of test: Displacement of [3H]AVP from rat vasopressin V3 receptor.

Vasopressin V1a receptor (Homo sapiens), sequence (P37288 whole entry, looked up): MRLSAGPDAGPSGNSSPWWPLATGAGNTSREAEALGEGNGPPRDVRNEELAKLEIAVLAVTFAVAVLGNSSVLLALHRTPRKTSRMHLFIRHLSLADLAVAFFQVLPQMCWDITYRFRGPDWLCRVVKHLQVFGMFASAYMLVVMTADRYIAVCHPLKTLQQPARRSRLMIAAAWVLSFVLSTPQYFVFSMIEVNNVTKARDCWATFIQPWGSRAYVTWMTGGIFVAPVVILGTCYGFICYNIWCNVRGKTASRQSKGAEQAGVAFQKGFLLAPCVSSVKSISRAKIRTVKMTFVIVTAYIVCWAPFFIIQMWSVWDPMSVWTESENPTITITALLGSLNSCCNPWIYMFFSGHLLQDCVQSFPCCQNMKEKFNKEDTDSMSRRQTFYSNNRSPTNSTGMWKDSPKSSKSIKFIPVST

For the molecule `CN1CCN(CCOc2ccc3nc(-c4ccccc4)n(CC(=O)NCC4CC4)c(=O)c3c2)CC1`, the IC50 at Vasopressin V1b receptor [1] amounted to 22 µM.

With `NCCCOc1ccc2nc(-c3ccccc3)n(CC(=O)NCC3CC3)c(=O)c2c1`, the IC50 at Vasopressin V1b receptor [1] came to 3.6 µM.

Regarding `O=C(Cn1c(-c2ccccc2)nc2ccc(OCCCN3CCCCC3)cc2c1=O)NCC1CC1`, the 50% inhibitory concentration (IC50) at Vasopressin V1b receptor [1] was found to be 0.31 µM.

On Vasopressin V1b receptor [1], `CN1CCN(CCCOc2ccc3nc(-c4ccccc4)n(CC(=O)NCC4CC4)c(=O)c3c2)CC1` had a concentration for half-maximal inhibition (IC50) of 1.7 µM.

On Vasopressin V1b receptor [1], `O=C(Cn1c(-c2ccccc2)nc2ccc(OCCCN3CCCCCC3)cc2c1=O)NCC1CC1` gave a 50% inhibitory concentration (IC50) of 0.34 µM.

At Vasopressin V1b receptor [1], `NCC(=O)NCCOc1ccc2nc(-c3ccccc3)n(CC(=O)NCC3CC3)c(=O)c2c1` came in with an IC50 of 30.5 µM.

Regarding `O=C(Cn1c(-c2ccccc2)nc2ccc(OCCCN3CCC(O)CC3)cc2c1=O)NCC1CC1`, the IC50 on Vasopressin V1b receptor [1] came out at 1.1 µM.

With `COC1CCN(CCCOc2ccc3nc(-c4ccccc4)n(CC(=O)NCC4CC4)c(=O)c3c2)CC1`, the IC50 on Vasopressin V1b receptor [1] was determined as 0.71 µM.

Turning to `CNCCCOc1ccc2nc(-c3ccccc3)n(CC(=O)NCC3CC3)c(=O)c2c1`, on Vasopressin V1b receptor [1], the IC50 turned out to be 7.6 µM.

`CC(C)C[C@@H](COc1ccc2nc(-c3ccccc3)n(CC(=O)NCC3CC3)c(=O)c2c1)NC(=O)CN` had an IC50 on Vasopressin V1b receptor [1] of 5.1 µM.

Molecule `NCCCCOc1ccc2nc(-c3ccccc3)n(CC(=O)NCC3CC3)c(=O)c2c1` yielded an IC50 on Vasopressin V1b receptor [1] greater than 30 µM.

The molecule `O=C(Cn1c(-c2ccccc2)nc2ccc(O)cc2c1=O)NCC1CC1` yielded a half-inhibitory concentration (IC50) at Vasopressin V1b receptor [1] greater than 100 µM.

In the case of `NCCCCCOc1ccc2nc(-c3ccccc3)n(CC(=O)NCC3CC3)c(=O)c2c1`, on Vasopressin V1b receptor [1], the IC50 is greater than 30 µM.

For `CC(C)C[C@@H](COc1ccc2nc(-c3ccccc3)n(CC(=O)NCC3CC3)c(=O)c2c1)NC(=O)[C@@H](N)Cc1ccc(O)cc1`, at Vasopressin V1b receptor [1], the half-maximal inhibitory concentration (IC50) was 0.2 µM.

As for `O=C(Cn1c(-c2ccccc2)nc2ccc(OCCCN3CCOCC3)cc2c1=O)NCC1CC1`, the inhibition in test [2] was 6%. Moreover, the half-inhibitory concentration (IC50) was greater than 100 µM on Vasopressin V2 receptor, greater than 100 µM at Oxytocin receptor, 0.21 µM on Vasopressin V1b receptor [3] and 0.12 µM at Vasopressin V1b receptor [1].

In the case of `CN1CCN(CCCCOc2ccc3nc(-c4ccccc4)n(CC(=O)NCC4CC4)c(=O)c3c2)CC1`, on Vasopressin V1b receptor [1], the IC50 is 4.8 µM.

`NCCOc1ccc2nc(-c3ccccc3)n(CC(=O)NCC3CC3)c(=O)c2c1`: the half-inhibitory concentration (IC50) on Vasopressin V1b receptor [1] amounted to 4 µM.

Take `O=C(CCc1ccc(O)cc1)NCCOc1ccc2nc(-c3ccccc3)n(CC(=O)NCC3CC3)c(=O)c2c1`: the IC50 at Vasopressin V1b receptor [1] is greater than 100 µM.

`CCN(CC)CCCOc1ccc2nc(-c3ccccc3)n(CC(=O)NCC3CC3)c(=O)c2c1` gave an IC50 on Vasopressin V1b receptor [1] of 3.8 µM.

Regarding `O=C(Cn1c(-c2ccccc2)nc2ccc(OCCCN3CCCC3)cc2c1=O)NCC1CC1`, the concentration for half-maximal inhibition (IC50) at Vasopressin V1b receptor [1] was determined as 1.8 µM.

In turn, `NCCCCCCOc1ccc2nc(-c3ccccc3)n(CC(=O)NCC3CC3)c(=O)c2c1` had a concentration for half-maximal inhibition (IC50) at Vasopressin V1b receptor [1] greater than 100 µM.

Turning to `CC(C)C[C@H](N)COc1ccc2nc(-c3ccccc3)n(CC(=O)NCC3CC3)c(=O)c2c1`, the IC50 on Vasopressin V1b receptor [1] stood at 2.1 µM.

For the molecule `O=C(Cn1c(-c2ccccc2)nc2ccc(OCCCN3CCNCC3)cc2c1=O)NCC1CC1`, the half-maximal inhibitory concentration (IC50) on Vasopressin V1b receptor [1] worked out at 25.8 µM.
